Data: ChEMBL document CHEMBL1124200, “6-substituted 1,3,4,5-tetrahydrobenz[cd]indol-4-amines: potent serotonin agonists” (J Med Chem, 1988)

What was measured:
[1] = target: Serotonin 1 (5-HT1) receptor (Rattus norvegicus, UniProt P28564+P30940+P19327+P28565); assay: Ability to inhibit binding of titreated serotonin to the 5-hydroxytryptamine 1 receptor in rat brain frontal cortex membranes; format: cell membranes, Membrane
Rattus norvegicus [2] = assay: In vivo serum corticosterone concentration in male Wistar rats after injecting 0.3 mg/kg of compound subcutaneously; format: functional, organism-based; parameters: dose 0.3 mg/kg
Outline: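 Serum corticosterone in male Wistar rats, measured spectrofluorometrically and reported per 100 mL of serum.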

Rattus norvegicus [3] = species: Rattus norvegicus; assay: Effect on 5HIAA (5-hydroxyindoleacetic acid) concentration in hypothalamus as an index of serotonin turnover in male Wistar rats expressed as percent of control; format: functional
Outline: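 Hypothalamic 5-hydroxyindoleacetic acid in male Wistar rats, used as an index of serotonin turnover. Measured by liquid chromatography with electrochemical detection and expressed as percent of control.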

[4] = target: T1, Serotonin 2 (5-HT2) receptor (Rattus norvegicus, UniProt P30994+P08909+P14842); assay: Ability to inhibit binding of titreated spiperone to the 5-hydroxytryptamine 2 receptor in rat brain frontal cortex membranes; format: cell membranes, Membrane
Outline: (§1)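 5HT-2 binding in rat frontal cortex membranes with [3H]spiperone as radioligand. Tested at eleven concentrations between 0.1 and 10 000 nM, each in duplicate. IC50 is the concentration that halves specific binding, obtained by curve fitting.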

[5] = target: T1, Serotonin 2 (5-HT2) receptor; assay: Ability to inhibit binding of titreated spiperone to 5-hydroxytryptamine 2 receptor in rat brain frontal cortex membranes; format: cell membranes, Membrane; outline: as §1

Compound	IC50 [1]	Concentration (Rattus norvegicus [2])	5-HIAA level, % of control (Rattus norvegicus [3])	IC50 [4]	IC50 [5]
CN(C)C1Cc2c[nH]c3ccc(C(N)=O)c(c23)C1 (stereo unspecified)	390 nM	9 µg 100ml-1	99%	5440 nM	
CCCN(CCC)C1Cc2c[nH]c3ccc(Br)c(c23)C1 (stereo unspecified)	241 nM	13 µg 100ml-1	77%		15444 nM
COc1ccc2[nH]cc3c2c1CC(N(C)C)C3 (stereo unspecified)	96 nM	41 µg 100ml-1	65%	1756 nM	
CCCN(CCC)C1Cc2c[nH]c3ccc(C#N)c(c23)C1 (stereo unspecified)	90 nM	47 µg 100ml-1	90%		390 nM
CCCN(CCC)C1Cc2c[nH]c3ccc(OC)c(c23)C1 (stereo unspecified)	36 nM	48 µg 100ml-1	58%	1179 nM	
CCCN(CCC)C1Cc2cccc3[nH]cc(c23)C1 (stereo unspecified)	141 nM				723 nM
CCCN(CCC)C1Cc2c[nH]c3ccc(C(N)=O)c(c23)C1 (stereo unspecified)	83 nM	49 µg 100ml-1	61%	4817 nM	
